The target of test [1] is Ribonucleotide reductase large subunit R1 (Herpes simplex virus). The experiment in a line: Inhibitory effect was evaluated on Herpes simplex virus (HSV) ribonucleotide reductase (RR) enzyme.
Test [2] relates to BHK-21. In words: Effective concentration was evaluated against HSV-1 by using serum starved baby hamster kidney cells in a colorimetric viral yield assay. In kind it is functional, cell-based. The following applies: Mesocricetus auratus. The gist of the method:
(§1)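 Viral yield in serum-starved BHK cells, read colorimetrically. EC50 reported as mean of at least three separate determinations with standard deviation. Cytotoxicity measured in parallel by MTT (tetrazolium) metabolic assay to give CC50.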

Test [3] deals with BHK-21. The experiment in a line: Effective concentration was evaluated against HSV-2 by using serum starved baby hamster kidney cells in a colorimetric viral yield assay. It counts as functional, cell-based. The following applies: Mesocricetus auratus. The gist of the method: as §1

*1 amine or outer side, *2 acyl side, *3 side chain or, on linkers, in order; H or OH if unused. Where a SMILES comes first, the peptide text is derived from it. [ ]: non-standard residue; d: D form. The star is where a group is joined. Asp(3,3-(CH2)4) = N[C@H](C(=O)O)C1(C(=O)O)CCCC1; Dibenzylacetyl = O=C(C(Cc1ccccc1)Cc1ccccc1)*; Leu(γ-Me)ol = CC(C)(C)C[C@@H](CO)N*; tBuAla = CC(C)(C)C[C@H](N)C(=O)O; Tle = CC(C)(C)[C@H](N)C(=O)O; NMeV = CN[C@H](C(=O)O)C(C)C; X1 = CC[C@@H](N*)C(C)(C)C; NH(3-pentyl) = CCC(CC)N*; Pyrrolidide = C1CCN(*)C1; NHcHex = C1CCC(N*)CC1; CO = O=C([*:1])[*:2]; X2 = CCCC(CCC)N*; NHiPr = CC(C)N*

What is called IC50 is the point on the concentration scale where inhibition reaches its midpoint. Low readings indicate higher potency, high ones lower potency. With `CC(C)C[C@H](NC(=O)[C@H](CC(=O)O)NC(=O)[C@H](CC(=O)N1CCCC1)NC(=O)[C@@H](NC(=O)NC1[C@@H](C)CCC[C@@H]1C)C(C)C)C(=O)O.CC(C)C[C@H](NC(=O)[C@H](CC(=O)O)NC(=O)[C@H](CC(=O)N1CCCC1)NC(=O)[C@@H](NC(=O)NC1[C@H](C)CCC[C@H]1C)C(C)C)C(=O)O`, the IC50 in test [1] turned out to be 0.02 µM.

In test [1], `CCC(CC)NC(=O)N[C@H](C(=O)N[C@@H](CC(=O)N1CCCC1)C(=O)N[C@@H](CC(=O)O)C(=O)N[C@H](C)C(C)(C)C)C(C)(C)C` came in with an IC50 of 0.027 µM.

Consider `CCC(CC)NC(=O)N[C@H](C(=O)N[C@@H](CC(=O)N1CCCC1)C(=O)N[C@@H](CC(=O)O)C(=O)NCCC(C)(C)C)C(C)(C)C`, for which the IC50 in test [1] was found to be 0.1 µM.

Usually EC50 stands for the concentration giving half of the maximal effect. In the case of `CC[C@@H](NC(=O)[C@@H](NC(=O)[C@@H](CC(=O)[C@@H](NC(=O)N[C@@H]1[C@H](C)CCC[C@@H]1C)C(C)(C)C)CC(=O)N1CCCC1)C1(C(=O)O)CCCC1)C(C)(C)C`, the EC50 in test [2] was found to be 50 µM; in test [3], 80 µM.

For `CCC(CC)NC(=O)N[C@H](C(=O)N[C@@H](CC(=O)N1CCCC1)C(=O)N[C@@H](CC(=O)O)C(=O)NCC(C)(C)C)C(C)(C)C`, in test [1], half-maximal inhibition (IC50) required 0.04 µM.

Compound `CCC(CC)NC(=O)N[C@H](C(=O)N[C@@H](CC(=O)N1CCCC1)C(=O)N[C@@H](CC(=O)O)C(=O)NCC(C)C)C(C)(C)C` showed an IC50 in test [1] of 1.9 µM.

On to `CCC(CC)NC(=O)N[C@H](C(=O)N[C@@H](CC(=O)C(C)(C)C)C(=O)N[C@@H](CC(=O)O)C(=O)N[C@@H](CC(C)C)C(=O)O)C(C)(C)C`, for which 0.003 µM corresponded to half-maximal inhibition in test [1] (IC50).

For `C[C@@H]1CCC[C@H](C)[C@@H]1NC(=O)N[C@H](C(=O)C[C@@H](CC(=O)C(C)(C)C)C(=O)N[C@H](C(=O)NCC(C)(C)C)C1(C(=O)O)CCCC1)C(C)(C)C`, the EC50 was found to be 17 µM in test [2] and 26 µM in test [3].

Take `CCC(CC)NC(=O)N[C@H](C(=O)C[C@@H](CC(=O)N1CCCC1)C(=O)N[C@@H](CC(=O)O)C(=O)N[C@@H](CC(C)C)C(=O)O)C(C)(C)C`: the IC50 in test [1] was determined as 0.007 µM.

The compound `CCC(CC)NC(=O)N[C@H](C(=O)N[C@@H](CC(=O)N1CCCC1)C(=O)N[C@@H](CC(=O)O)C(=O)N[C@@H](C)C(C)(C)C)C(C)(C)C` yielded an IC50 in test [1] of 2.7 µM. This IC50 is about 390-fold higher than that of the compound before.

The compound `CCC(CC)NC(=O)N[C@H](C(=O)N[C@@H](CC(=O)N1CCCC1)C(=O)N[C@@H](CC(=O)O)C(=O)N[C@H](CO)CC(C)(C)C)C(C)(C)C` had an IC50 in test [1] of 0.006 µM. This IC50 lies about 450-fold lower than the previous one.

`CCC(CC)NC(=O)N[C@H](C(=O)N[C@@H](CC(=O)N1CCCC1)C(=O)N[C@@H](CC(=O)O)C(=O)NCCC(C)C)C(C)(C)C` came in with an IC50 in test [1] of 0.35 µM.

For the compound `CC[C@@H](NC(=O)[C@@H](NC(=O)[C@H](CC(=O)N1CCCC1)NC(=O)[C@@H](NC(=O)N[C@@H]1[C@H](C)CCC[C@@H]1C)C(C)(C)C)C1(C(=O)O)CCCC1)C(C)(C)C`, the results for the EC50 in test [2] and in test [3] were 28 µM and 40 µM, respectively.

Turning to `CCCC(CCC)NC(=O)N[C@H](C(=O)C[C@@H](CC(=O)C(C)(C)C)C(=O)N[C@H](C(=O)N[C@H](CC)C(C)(C)C)C1(C(=O)O)CCCC1)C(C)(C)C`, the EC50 in test [2] stood at 6 µM; in test [3], 5 µM.

The compound `CCC(CC)NC(=O)N[C@H](C(=O)C[C@@H](CC(=O)C(C)(C)C)C(=O)N[C@@H](CC(=O)O)C(=O)N[C@@H](CC(C)C)C(=O)O)C(C)(C)C` yielded an IC50 in test [1] of 0.005 µM.

On to `CCC(CC)NC(=O)N[C@H](C(=O)N[C@@H](CC(=O)N1CCCC1)C(=O)N[C@@H](CC(=O)O)C(=O)N[C@@H](CC)C(C)(C)C)C(C)(C)C`, for which the IC50 in test [1] came out at 2 µM. This IC50 is about 400-fold higher than that of the compound before.

Consider `CC[C@@H](NC(=O)[C@@H](NC(=O)[C@H](CC(=O)C(C)(C)C)NC(=O)[C@@H](NC(=O)N[C@@H]1[C@H](C)CCC[C@@H]1C)C(C)(C)C)C1(C(=O)O)CCCC1)C(C)(C)C`, for which the EC50 in test [2] and in test [3] was 13 µM each time.

`CC[C@@H](NC(=O)[C@@H](NC(=O)[C@@H](CC(=O)[C@@H](NC(=O)N[C@@H]1[C@H](C)CCC[C@@H]1C)C(C)(C)C)CC(=O)C(C)(C)C)C1(C(=O)O)CCCC1)C(C)(C)C`: the EC50 in test [2] stood at 6 µM; in test [3] it was 7 µM.

Take `C[C@@H]1CCC[C@H](C)[C@@H]1NC(=O)N[C@H](C(=O)C[C@@H](CC(=O)C(C)(C)C)C(=O)N[C@H](C(=O)N[C@H](CO)CC(C)(C)C)C1(C(=O)O)CCCC1)C(C)(C)C`: the EC50 in test [2] and in test [3] was 26 µM each time.

Regarding `CC[C@@H](NC(=O)[C@@H](NC(=O)[C@@H](CC(=O)[C@@H](NC(=O)[C@H](C(C)C)N(C)C(=O)C(Cc1ccccc1)Cc1ccccc1)C(C)(C)C)CC(=O)C(C)(C)C)C1(C(=O)O)CCCC1)C(C)(C)C`, the values for the EC50 in test [2] and in test [3] were 1.3 µM and 1.6 µM, respectively.

Compound `CCC(CC)NC(=O)N[C@H](C(=O)N[C@@H](CC(=O)N1CCCC1)C(=O)N[C@@H](CC(=O)O)C(=O)N[C@H](CC)C(C)(C)C)C(C)(C)C` returned an IC50 in test [1] of 0.018 µM.

Regarding `CC[C@@H](NC(=O)[C@@H](NC(=O)[C@H](CC(=O)N1CCCC1)NC(=O)[C@@H](NC(=O)[C@H](C(C)C)N(C)C(=O)C(Cc1ccccc1)Cc1ccccc1)C(C)(C)C)C1(C(=O)O)CCCC1)C(C)(C)C` (Dibenzylacetyl-[NMeV][Tle]D(Pyrrolidide)[Asp(3,3-(CH2)4)]-X1), the EC50 was found to be 0.8 µM in test [2] and 1.8 µM in test [3].

On to `CC(C)[C@@H](C(=O)N[C@H](C(=O)N[C@@H](CC(=O)N1CCCC1)C(=O)N[C@H](C(=O)N[C@H](CO)CC(C)(C)C)C1(C(=O)O)CCCC1)C(C)(C)C)N(C)C(=O)C(Cc1ccccc1)Cc1ccccc1` (Dibenzylacetyl-[NMeV][Tle]D(Pyrrolidide)[Asp(3,3-(CH2)4)]-{Leu(γ-Me)ol}), for which the EC50 came out at 3.1 µM in test [2] and 4.2 µM in test [3].

For the compound `CC(C)C[C@H](NC(=O)[C@H](CC(=O)O)NC(=O)[C@H](CC(=O)N1CCCC1)NC(=O)[C@@H](NC(=O)NC1[C@H](C)CCC[C@@H]1C)C(C)C)C(=O)O` (stereo in doubt; 7), the IC50 in test [1] is 0.055 µM. In other words, the double-digit nanomolar range.

In test [1], `CC(C)C[C@H](NC(=O)[C@H](CC(=O)O)NC(=O)[C@H](CC(=O)N1CCCC1)NC(=O)[C@@H](NC(=O)NC1[C@H](C)CCC[C@@H]1C)C(C)C)C(=O)O` (stereo in doubt; 9) returned an IC50 of 0.002 µM.

Regarding `CCC(CC)NC(=O)N[C@H](C(=O)N[C@@H](CC(=O)N1CCCC1)C(=O)N[C@@H](CC(=O)O)C(=O)N[C@@H](CC(C)C)C(=O)O)C(C)C` ({NH(3-pentyl)-CO}-VD(Pyrrolidide)DL-OH), it took 0.015 µM to reach half-maximal inhibition in test [1] (IC50).

Turning to `CCC(CC)NC(=O)N[C@H](C(=O)N[C@@H](CC(=O)N1CCCC1)C(=O)N[C@@H](CC(=O)O)C(=O)N[C@@H](CC(C)C)C(=O)O)C(C)(C)C` ({NH(3-pentyl)-CO}-[Tle]D(Pyrrolidide)DL-OH), it took 0.003 µM to reach half-maximal inhibition in test [1] (IC50).

`CCC(CC)NC(=O)N[C@H](C(=O)N[C@@H](CC(=O)N1CCCC1)C(=O)N[C@@H](CC(=O)O)C(=O)N[C@@H](CC(C)(C)C)C(=O)O)C(C)(C)C` ({NH(3-pentyl)-CO}-[Tle]D(Pyrrolidide)D[tBuAla]-OH): in test [1], the midpoint of inhibition, the IC50, lay at 0.0006 µM.

Regarding `CC(C)C[C@H](NC(=O)[C@H](CC(=O)O)NC(=O)[C@H](CC(=O)N1CCCC1)NC(=O)[C@@H](NC(=O)NC1CCCCC1)C(C)C)C(=O)O` ({NHcHex-CO}-VD(Pyrrolidide)DL-OH), the IC50 in test [1] came to 0.5 µM.

On to `CC(C)C[C@H](NC(=O)[C@H](CC(=O)O)NC(=O)[C@H](CC(=O)N1CCCC1)NC(=O)[C@@H](NC(=O)NC(C)C)C(C)C)C(=O)O` ({NHiPr-CO}-VD(Pyrrolidide)DL-OH), for which the IC50 in test [1] turned out to be 0.44 µM. This IC50 and that of the compound before are within 1.5-fold of each other.

As for `CCCC(CCC)NC(=O)N[C@H](C(=O)N[C@@H](CC(=O)N1CCCC1)C(=O)N[C@@H](CC(=O)O)C(=O)N[C@@H](CC(C)C)C(=O)O)C(C)C` ({X2-CO}-VD(Pyrrolidide)DL-OH), 0.007 µM corresponded to half-maximal inhibition in test [1] (IC50).

In the case of `Nc1nc2c(ncn2COCCO)c(=O)[nH]1` [ACYCLOVIR], the EC50 in test [2] and in test [3] was 2 µM throughout.

The record behind these values is ChEMBL document CHEMBL1129444, “Peptidomimetic inhibitors of herpes simplex virus ribonucleotide reductase with improved in vivo antiviral activity” (J Med Chem, 1996).
